Published values pooled from the literature.
Compare with care: the assays were run in different laboratories.
Maob: Amine oxidase [flavin-containing] B (Maob, Rattus norvegicus, UniProt P19643)
GRM2: Metabotropic glutamate receptor 2 (GRM2, Homo sapiens, UniProt Q14416)
ALPI: Intestinal-type alkaline phosphatase (ALPI, Bos taurus, UniProt P19111)
RET: Proto-oncogene tyrosine-protein kinase receptor Ret (RET, Homo sapiens, UniProt P07949)
LCK: Tyrosine-protein kinase Lck (LCK, Homo sapiens, UniProt P06239)
EPHX2: Bifunctional epoxide hydrolase 2 (EPHX2, Homo sapiens, UniProt P34913)
NMUR1: Neuromedin-U receptor 1 (NMUR1, Homo sapiens, UniProt Q9HB89)

`CC(=NN=C1CS(=O)(=O)N(C)c2ccccc21)c1ccc([N+](=O)[O-])s1` gave an IC50 of 1.25 µM (Maob; enzyme activity; inhibitor; fluorescence).
`CC1=C(CC(=O)O)c2cc(F)ccc2/C1=C\c1ccc([S+](C)[O-])cc1` (stereo not shown) has an IC50 of 0.3 µM (Aldo-keto reductase family 1 member B1 (AKR1B1, Homo sapiens, UniProt P15121); enzyme activity; inhibitor; absorbance; pH 6.2).
`O=c1cc(-c2ccc(O)c(-c3c(O)cc(O)c4c(=O)cc(-c5ccc(O)cc5)oc34)c2)oc2cc(O)cc(O)c12` has an IC50 of 5 µM (Tyrosine-protein kinase JAK2 (JAK2, Homo sapiens, UniProt O60674); enzyme activity; inhibitor).
With `COc1ccc(-c2cc(C(N)=O)ncc2OCc2ccc(F)nc2)c(F)c1` the IC50 was 0.074 µM (GRM2; ion flux; antagonist).
`CCCCCCCCN1CC2=C(C1=O)C(c1ccc(O)cc1)NC(=O)N2` (stereo not shown) gave an IC50 of 8.23 µM (ALPI; enzyme activity; inhibitor; absorbance).
With `CC(=NN=C1CS(=O)(=O)N(C)c2ccccc21)c1cccs1` the IC50 was 1.98 µM (Maob; enzyme activity; inhibitor; fluorescence).
`O=C1NC2=C(C(=O)N(Cc3ccc(F)cc3)C2)C(c2ccccc2O)N1` (stereo not shown) has an IC50 of 1.27 µM (ALPI; enzyme activity; inhibitor; absorbance).
For `CN(C)CC#Cc1ccc2[nH]c3c(c2c1)-c1nc(N)ncc1CCC3`, the IC50 was greater than 10 µM (Dual specificity mitogen-activated protein kinase kinase 4 (MAP2K4, Homo sapiens, UniProt P45985); enzyme activity; inhibitor; radiometric).
`COc1ccc2c(Oc3ccc4c(C(=O)Nc5ccccc5N)cccc4c3)ccnc2c1` has an IC50 of greater than 0.5 µM (RET; enzyme activity; inhibitor).
`COc1ccc(-c2cc(C(N)=O)ncc2OCc2ccc(OC)nc2)c(F)c1` has an IC50 of 0.224 µM (GRM2; ion flux; antagonist).
For `COc1ccc(N2CC3=C(C2=O)C(c2ccccc2O)NC(=O)N3)cc1` (stereo not shown), the IC50 was 4.87 µM (ALPI; enzyme activity; inhibitor; absorbance).
`CNC(=O)c1cc2c(Oc3ccc(NC(=O)C4(C(=O)Nc5ccc(F)cc5)CC4)cc3)ccnc2cc1OC` has an IC50 of 0.012 µM (LCK; enzyme activity; inhibitor; radiometric).
The IC50 of `Cc1ccc(C(=O)Nc2ccc(Oc3cc4cnn(C)c4cc3-c3cn[nH]c3)c(F)c2)c(=O)n1-c1ccc(F)cc1` is reported as 2 µM (Proto-oncogene tyrosine-protein kinase receptor Ret (RET, Homo sapiens, UniProt P07949, C634W); phosphorylation in cells; inhibitor; western blot).
`COc1ccc(N2CC3=C(C2=O)C(c2ccc(O)cc2)NC(=O)N3)cc1` (stereo not shown) gave an IC50 of 9.43 µM (ALPI; enzyme activity; inhibitor; absorbance).
For `O=C(CCCCCCCCc1ccc(O)c(O)c1)c1c(O)cccc1O`, the IC50 was 25.9 µM (EPHX2; enzyme activity; inhibitor; fluorescence).
`O=C1NC2=C(C(=O)N(Cc3ccc(Cl)cc3)C2)C(c2ccc(O)cc2)N1` (stereo not shown) gave an IC50 of 5.35 µM (ALPI; enzyme activity; inhibitor; absorbance).
With `Cn1ccc(COc2cnc(C(N)=O)cc2-c2ccc(F)cc2)n1` the IC50 was 0.058 µM (GRM2; ion flux; antagonist).
For `O=C1NC2=C(C(=O)N(c3ccc(F)cc3)C2)C(c2ccc(O)cc2)N1` (stereo not shown), the IC50 was 2.5 µM (ALPI; enzyme activity; inhibitor; absorbance).
For `COc1cc2nccc(Oc3ccc(NC(=O)c4cc5c(n(-c6ccccc6)c4=O)CCCC5=O)nc3)c2cc1OC`, the IC50 was greater than 0.1 µM (LCK; enzyme activity in cells; inhibitor; ATP luminescence).
`Nc1nc(NCc2ccccc2CO)c2[nH]cnc2n1` gave an IC50 of greater than 1000 µM (Methylated-DNA--protein-cysteine methyltransferase (MGMT, Homo sapiens, UniProt P16455); enzyme activity; inhibitor; 30 min).
The IC50 of `CC12CC3(C)CC(C)(C1)CC(NC(=O)Nc1ccccc1F)(C2)C3` is reported as 0.0943 µM (EPHX2; enzyme activity; inhibitor; fluorescence).
With `CCC(C)(O)C(=O)N1CCC(NC(=O)Nc2ccc(OC(F)(F)F)c(F)c2)CC1` (stereo not shown) the IC50 was 9e-05 µM (EPHX2; enzyme activity; inhibitor).
`O=C(Cc1cccc(Nc2ncnc3[nH]ccc23)c1)Nc1ccc(F)c(Cl)c1` gave an IC50 of greater than 20 µM (RET; enzyme activity; inhibitor; mobility shift).
`CC(=NN=C1CS(=O)(=O)N(C)c2ccccc21)c1sccc1Br` has an IC50 of 3.82 µM (Maob; enzyme activity; inhibitor; fluorescence).
`CC(C)(C)n1nc(-c2cnc3cc(OC4CC4)ccc3c2)c(C(N)=O)c1N` has an IC50 of greater than 10 µM (Mitogen-activated protein kinase kinase kinase 10 (MAP3K10, Homo sapiens, UniProt Q02779); cell-free assay).
`COc1ccc(-c2cc(C(N)=O)ncc2OCc2ccncc2)c(F)c1` has an IC50 of 0.033 µM (GRM2; ion flux; antagonist).
`CC(C)C[C@H](NC(=O)[C@H](Cc1ccccc1)NC(=O)[C@@H](N)Cc1ccc(O)cc1)C(=O)N[C@@H](Cc1ccccc1)C(=O)N[C@@H](CCCNC(=N)N)C(=O)N1CCC[C@H]1C(=O)N[C@@H](CCCNC(=N)N)C(=O)N[C@@H](CC(N)=O)C(N)=O` gave an IC50 of 0.000661 µM (NMUR1; ligand displacement; radioligand).
With `CCCC(CNC(=O)Nc1ccccc1F)C1C2CC3CC(C2)CC1C3` (stereo not shown) the IC50 was 0.106 µM (EPHX2; enzyme activity; inhibitor; fluorescence).
For `CC(C)C[C@H](NC(=O)[C@H](Cc1ccccc1)NC(=O)[C@H](Cc1ccc(O)cc1)NC(=O)CNC(=O)[C@H](CCCNC(=N)N)NC(=O)[C@H](CO)NC(=O)[C@H](CCC(N)=O)NC(=O)[C@H](CO)NC(=O)[C@H](C)NC(=O)[C@H](Cc1ccccc1)NC(=O)[C@@H]1CCCN1C(=O)[C@H](CO)NC(=O)[C@H](CCC(N)=O)NC(=O)[C@H](Cc1ccccc1)NC(=O)[C@H](CCC(=O)O)NC(=O)[C@H](CCC(=O)O)NC(=O)[C@H](CC(=O)O)NC(=O)[C@@H](NC(=O)[C@H](CCCNC(=N)N)NC(=O)[C@@H](N)Cc1ccccc1)C(C)C)C(=O)N[C@@H](Cc1ccccc1)C(=O)N[C@@H](CCCNC(=N)N)C(=O)N1CCC[C@H]1C(=O)N[C@@H](CCCNC(=N)N)C(=O)N[C@@H](CC(N)=O)C(N)=O`, the IC50 was 0.000107 µM (NMUR1; ligand displacement; radioligand).
`COc1ccc(-c2nsc(NC(=O)[C@@H]3C[C@H]3C)c2C)cc1` has an IC50 of greater than 12.5 µM (GRM2; calcium signal; antagonist).
`CC(C)CCC[C@@H](C)[C@H]1CC[C@H]2[C@@H]3C[C@@H](NCCc4c[nH]cn4)[C@@]4(O)C[C@@H](O)CC[C@]4(C)[C@H]3CC[C@]12C` gave an IC50 of greater than 100 µM (EPHX2; enzyme activity; inhibitor).
With `Cc1ccc2nc(Cl)c(C=NN=C3CS(=O)(=O)N(C)c4ccccc43)cc2c1` the IC50 was 1.43 µM (Maob; enzyme activity; inhibitor; fluorescence).
`COc1ccc(-c2cc(C(N)=O)ncc2OCc2ccnc(C)c2)c(F)c1` has an IC50 of 0.059 µM (GRM2; ion flux; antagonist).
The IC50 of `CN1c2ccccc2C(=NN=Cc2cc3ccc(Cl)cc3nc2Cl)CS1(=O)=O` is reported as 1.21 µM (Maob; enzyme activity; inhibitor; fluorescence).
`Cc1cnc(-c2ccc(-c3ccc(NC(=O)Nc4c(F)cc(F)cc4F)cc3F)c3c2C(=O)NC3)[nH]1` has an IC50 of 0.0148 µM (RET; enzyme activity; inhibitor).
For `O=C(Nc1ccccc1F)NC12CC3CC(CC(C3)C1)C2`, the IC50 was 0.0037 µM (EPHX2; enzyme activity; inhibitor; fluorescence).
`CC(=NN=C1CS(=O)(=O)N(C)c2ccccc21)c1cc(C)sc1C` has an IC50 of 2.61 µM (Maob; enzyme activity; inhibitor; fluorescence).
